# According to ChEMBL document CHEMBL3120060, “Synthesis, in vitro anticancer evaluation and in silico studies of novel imidazo[2,1-b]thiazole derivatives bearing pyrazole moieties” (2014):
# Columns and labels:
# Format in all cases: functional
# SNB-19 = test: Cytotoxicity against human SNB19 cells assessed as cell growth at 10 uM after 48 hrs by SRB assay; details: SNB-19, 48 h, read-out: Activity
# Procedure, shortened: (§1)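 NCI-60 single-dose screen. Cell lines grown in RPMI 1640 with 5% FBS and 2 mM L-glutamine, plated at 5000–40,000 cells/well according to doubling time, then preincubated 24 h at 37 °C in 5% CO2. Compounds dissolved in DMSO, tested at 10^-5 M for 48 h. Adherent cells fixed with cold TCA (10% final) and stained with 0.4% SRB in 1% acetic acid. Growth expressed as percent of untreated control.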
# SF-539 = test: Cytotoxicity against human SF539 cells assessed as cell growth at 10 uM after 48 hrs by SRB assay; details: SF-539, 48 h, read-out: Activity; procedure, shortened: as §1
# SF-268 = test: Cytotoxicity against human SF268 cells assessed as cell growth at 10 uM after 48 hrs by SRB assay; details: SF-268, 48 h, read-out: Activity; procedure, shortened: as §1
# KM12 = test: Cytotoxicity against human KM12 cells assessed as cell growth at 10 uM after 48 hrs by SRB assay; details: KM12, 48 h, read-out: Activity; procedure, shortened: as §1
# HT-29 = test: Cytotoxicity against human HT-29 cells assessed as cell growth at 10 uM after 48 hrs by SRB assay; details: HT-29, 48 h, read-out: Activity; procedure, shortened: as §1
# HCT-15 = test: Cytotoxicity against human HCT15 cells assessed as cell growth at 10 uM after 48 hrs by SRB assay; details: HCT-15, 48 h, read-out: Activity; procedure, shortened: as §1
# HCC 2998 = test: Cytotoxicity against human HCC2998 cells assessed as cell growth at 10 uM after 48 hrs by SRB assay; details: HCC 2998, 48 h, read-out: Activity; procedure, shortened: as §1
# NCI-H522 = test: Cytotoxicity against human NCI-H522 cells assessed as cell growth at 10 uM after 48 hrs by SRB assay; details: NCI-H522, 48 h, read-out: Activity; procedure, shortened: as §1
# NCI-H23 = test: Cytotoxicity against human NCI-H23 cells assessed as cell growth at 10 uM after 48 hrs by SRB assay; details: NCI-H23, 48 h, read-out: Activity; procedure, shortened: as §1
# NCI-H226 = test: Cytotoxicity against human NCI-H226 cells assessed as cell growth at 10 uM after 48 hrs by SRB assay; details: NCI-H226, 48 h, read-out: Activity; procedure, shortened: as §1
# HOP-92 = test: Cytotoxicity against human HOP92 cells assessed as cell growth at 10 uM after 48 hrs by SRB assay; details: HOP-92, 48 h, read-out: Activity; procedure, shortened: as §1
# SR = test: Cytotoxicity against human SR cells assessed as cell growth at 10 uM after 48 hrs by SRB assay; details: read-out: Activity
# Procedure, shortened: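 Leukemia line, NCI-60 single-dose screen at 10^-5 M. Cells are grown in RPMI 1640 with 5% FBS and 2 mM L-glutamine, plated by doubling time, and preincubated 24 h at 37 °C with 5% CO2. After 48 h drug exposure, settled cells are fixed with 80% TCA (final 16%) and stained with SRB. Percent growth is calculated against untreated control and time-zero plates.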
# CCRF-CEM = test: Cytotoxicity against human CCRF-CEM cells assessed as cell growth at 10 uM after 48 hrs by SRB assay; details: read-out: Activity; procedure, shortened: as §1
# T47D = test: Cytotoxicity against human T47D cells assessed as cell growth at 10 uM after 48 hrs by SRB assay; details: read-out: Activity
# Procedure, shortened: (§2)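 NCI-60 single-dose screen at 10^-5 M. Adherent lines are grown in RPMI 1640 with 5% FBS and 2 mM L-glutamine, seeded at 5000–40,000 cells/well by doubling time, and preincubated 24 h at 37 °C in 5% CO2. Drug is added from DMSO stock diluted in medium, then 48 h. Cells are fixed in cold TCA (final 10%) for 60 min and stained with 0.4% SRB in 1% acetic acid. Growth is expressed as % of untreated control using time-zero plates.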
# BT-549 = test: Cytotoxicity against human BT549 cells assessed as cell growth at 10 uM after 48 hrs by SRB assay; details: BT-549, 48 h, read-out: Activity; procedure, shortened: as §1
# PC-3 = test: Cytotoxicity against human PC3 cells assessed as cell growth at 10 uM after 48 hrs by SRB assay; details: PC-3, 48 h, read-out: Activity; procedure, shortened: as §1
# [1] = Cytotoxicity against human UO31 cells assessed as cell growth at 10 uM after 48 hrs by SRB assay; details: UO-31, 48 h, read-out: Activity; procedure, shortened: as §2
# TK-10 = test: Cytotoxicity against human TK10 cells assessed as cell growth at 10 uM after 48 hrs by SRB assay; details: TK-10, 48 h, read-out: Activity; procedure, shortened: as §2
# ACHN = test: Cytotoxicity against human ACHN cells assessed as cell growth at 10 uM after 48 hrs by SRB assay; details: read-out: Activity; procedure, shortened: as §1
# A498 = test: Cytotoxicity against human A498 cells assessed as cell growth at 10 uM after 48 hrs by SRB assay; details: A498, 48 h, read-out: Activity; procedure, shortened: as §1
# SK-OV-3 = test: Cytotoxicity against human SKOV3 cells assessed as cell growth at 10 uM after 48 hrs by SRB assay; details: SK-OV-3, 48 h, read-out: Activity; procedure, shortened: as §1
# [2] = Cytotoxicity against human NCI-ADR-RES cells assessed as cell growth at 10 uM after 48 hrs by SRB assay; details: read-out: Activity; procedure, shortened: as §1
# OVCAR-8 = test: Cytotoxicity against human OVCAR8 cells assessed as cell growth at 10 uM after 48 hrs by SRB assay; details: OVCAR-8, 48 h, read-out: Activity; procedure, shortened: as §1
# [3] = Cytotoxicity against human OVCAR4 cells assessed as cell growth at 10 uM after 48 hrs by SRB assay; details: OVCAR-4, 48 h, read-out: Activity; procedure, shortened: as §1
# SK-MEL-5 = test: Cytotoxicity against human SK-MEL-5 cells assessed as cell growth at 10 uM after 48 hrs by SRB assay; details: SK-MEL-5, 48 h, read-out: Activity; procedure, shortened: as §1
# MDA-MB-435 = test: Cytotoxicity against human MDA-MB-435 cells assessed as cell growth at 10 uM after 48 hrs by SRB assay; details: MDA-MB-435, 48 h, read-out: Activity; procedure, shortened: as §1
# M14 = test: Cytotoxicity against human M14 cells assessed as cell growth at 10 uM after 48 hrs by SRB assay; details: M14, 48 h, read-out: Activity; procedure, shortened: as §1
# Malme-3M = test: Cytotoxicity against human MALME-3M cells assessed as cell growth at 10 uM after 48 hrs by SRB assay; details: read-out: Activity; procedure, shortened: as §1
# SNB-75 = test: Cytotoxicity against human SNB75 cells assessed as cell growth at 10 uM after 48 hrs by SRB assay; details: SNB-75, 48 h, read-out: Activity; procedure, shortened: as §1
Compound,growth at 10 µM (SNB-19) [%],growth at 10 µM (SF-539) [%],growth at 10 µM (SF-268) [%],growth at 10 µM (KM12) [%],growth at 10 µM (HT-29) [%],growth at 10 µM (HCT-15) [%],growth at 10 µM (HCC 2998) [%],growth at 10 µM (NCI-H522) [%],growth at 10 µM (NCI-H23) [%],growth at 10 µM (NCI-H226) [%],growth at 10 µM (HOP-92) [%],growth at 10 µM (SR) [%],growth at 10 µM (CCRF-CEM) [%],growth at 10 µM (T47D) [%],growth at 10 µM (BT-549) [%],growth at 10 µM (PC-3) [%],growth at 10 µM [1] [%],growth at 10 µM (TK-10) [%],growth at 10 µM (ACHN) [%],growth at 10 µM (A498) [%],other results
O=C1CC(=O)N(c2cn3c(-c4ccc(Cl)cc4)csc3n2)N1,90.2,101,105,106,91.3,92.9,102,74.1,97.8,103,99.4,74,89.5,87.3,95.3,90,111,95,102,75.2,growth at 10 µM (SK-OV-3): 103%; growth at 10 µM [2]: 99.3%; growth at 10 µM (OVCAR-8): 101%; growth at 10 µM [3]: 87.4%; growth at 10 µM (SK-MEL-5): 99.7%; growth at 10 µM (MDA-MB-435): 93.7%; growth at 10 µM (M14): 100%; growth at 10 µM (Malme-3M): 97.1%; growth at 10 µM (SNB-75): 74.2%
O=C1CC(=O)N(c2cn3c(-c4ccccc4)csc3n2)N1,91,88.2,99.5,101,104,91.2,103,74.9,91.5,90,63.5,83,98.7,82.7,97.6,76.4,59.6,131,81.5,78.4,growth at 10 µM (SK-OV-3): 86.8%; growth at 10 µM [2]: 94.3%; growth at 10 µM (OVCAR-8): 89.8%; growth at 10 µM [3]: 81.2%; growth at 10 µM (SK-MEL-5): 89.6%; growth at 10 µM (MDA-MB-435): 99.9%; growth at 10 µM (M14): 101%; growth at 10 µM (Malme-3M): 141%; growth at 10 µM (SNB-75): 63.1%
O=C1CN2C(c3ccc(Cl)cc3)=CSC2=N1,100,94.8,100,100,88.4,93.3,101,87.5,104,110,111,77.8,91.5,92.1,89,101,92.7,79.9,95,70.2,growth at 10 µM (SK-OV-3): 98.2%; growth at 10 µM [2]: 102%; growth at 10 µM (OVCAR-8): 96%; growth at 10 µM [3]: 90.3%; growth at 10 µM (SK-MEL-5): 105%; growth at 10 µM (MDA-MB-435): 87.8%; growth at 10 µM (M14): 97%; growth at 10 µM (Malme-3M): 99.3%; growth at 10 µM (SNB-75): 75.8%
O=C1CN2C(c3ccccc3)=CSC2=N1,99.7,97.5,110,111,109,95.9,97.8,94.3,94.9,102,78,86,96.3,84.4,112,82.4,61.3,125,97.9,111,growth at 10 µM (SK-OV-3): 89.5%; growth at 10 µM [2]: 99.6%; growth at 10 µM (OVCAR-8): 97.9%; growth at 10 µM [3]: 97.7%; growth at 10 µM (SK-MEL-5): 99.8%; growth at 10 µM (MDA-MB-435): 95.1%; growth at 10 µM (M14): 99.9%; growth at 10 µM (Malme-3M): 102%; growth at 10 µM (SNB-75): 61%
